# Most compounds without a hit are left out; they make up all but 0.72% or so of the library.
# mIAP inh = mouse IAP inhibition; purified mouse IAP, CDP-Star luminescence, 30 min; 330,000 compounds, 0.2% hits; inhibition, % at 10 µM; AID 2806;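 active = inhibition of at least 40% at 10 µM in the primary screen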;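 note: plate controls were DMSO with enzyme for no effect and no enzyme wells for full effect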
# bIAP activator = intestinal alkaline phosphatase (bovine) activation; purified bovine IAP, CDP-star luminescence, 30 min; active compounds read high; fold of DMSO-control signal, blank-subtracted; activation factor at 20 µM; 200,000 compounds, 0.17% hits; AID 1016;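 active = activation factor of 2 or more at 20 µM, a signal rise over negative controls twice the positive control's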
# hIAP block = blocks human intestinal alkaline phosphatase | P09923 | inhibition, % at 10 µM | 330,000 compounds, 0.12% hits | purified IAP, CDP-Star luminescence, 30 min;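 active = inhibition reaching a set limit with compound at 10 µM in the primary screen, cut at about 35% in these data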;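 note: plate controls were DMSO wells with enzyme for no effect and no-enzyme buffer wells for full effect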
# Target sequence (P09923 whole entry, looked up): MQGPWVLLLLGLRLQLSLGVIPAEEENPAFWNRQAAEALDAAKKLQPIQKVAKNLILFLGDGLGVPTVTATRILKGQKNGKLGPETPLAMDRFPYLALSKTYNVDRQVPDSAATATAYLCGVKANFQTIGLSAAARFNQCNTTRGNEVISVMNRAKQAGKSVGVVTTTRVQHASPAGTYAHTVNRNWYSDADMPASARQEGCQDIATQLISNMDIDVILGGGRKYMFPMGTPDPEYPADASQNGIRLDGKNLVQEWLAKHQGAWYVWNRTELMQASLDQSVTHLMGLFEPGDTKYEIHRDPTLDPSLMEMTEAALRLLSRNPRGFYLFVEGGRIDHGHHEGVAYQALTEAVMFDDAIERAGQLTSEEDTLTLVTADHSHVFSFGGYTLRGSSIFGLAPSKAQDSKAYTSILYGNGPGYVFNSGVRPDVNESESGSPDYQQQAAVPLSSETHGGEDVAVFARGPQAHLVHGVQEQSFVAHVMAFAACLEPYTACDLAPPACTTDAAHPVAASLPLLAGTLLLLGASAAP
# bIAP inhibitor = blocks bovine intestinal alkaline phosphatase activity; inhibition, % at 20 µM; purified bovine IAP, CDP-star luminescence, 30 min; 190,000 tested, under 10 active;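 active = over 50% inhibition of intestinal alkaline phosphatase at 20 µM in the single-dose screen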
#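 System: Purified bovine intestinal alkaline phosphatase (IAP) enzyme | Input: IAP diluted 1/65,000,000 in the well | Also added: CDP-star chemiluminescent phosphatase substrate, 30 µM final | Dosing: 20 µM single dose | Times: Enzyme reaction for 30 min at room temperature | Detection: Luminescence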
# mIAP activ = mouse IAP activation. muIAP, CDP-Star luminescence, 30 min; active compounds read high; 1 = vehicle-only enzyme signal, 0 = enzyme-free wells. activation factor at 10 µM. 330,000 compounds, 0.24% hits;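 active = activation factor of at least 2 at 20 µM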
#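 Assay system: mouse IAP enzyme / Compound: DMSO-dissolved test compounds / Timing: 30 min, room temperature / Measured by: luminescence from enzymatic CDP-Star hydrolysis / Control set: DMSO-only wells, enzyme-free buffer wells as negative control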
# hIAP activ = increases human intestinal alkaline phosphatase activity | activation factor at 10 µM | purified human IAP, CDP-Star luminescence, 30 min; active compounds read high; 1 = vehicle-only enzyme, 0 = enzyme-free background | AID 2524 | 330,000 compounds, 0.16% hits;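 active = activation factor of the enzyme at least 2-fold when tested at 20 µM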
# mIAP inh confirm = mouse IAP inhibition confirmation. shares compounds with mIAP inh. purified mouse IAP, CDP-Star luminescence, 30 min. inhibition, % at 10 µM. 11,000 compounds, 4.7% hits. AID 434971;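 active = inhibition of at least 40% at 10 µM in either of the two replicates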;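 note: plate controls were DMSO wells with enzyme for no effect and buffer wells lacking enzyme for full effect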
# Active calls of the source: *; / = not tested or not shown; ! = repeats disagree.
SMILES,mIAP inh,bIAP activator,hIAP block,bIAP inhibitor,mIAP activ,hIAP activ,mIAP inh confirm
Cc1ccc(S(=O)(=O)NNC(=O)C(O)(c2ccccc2)c2ccccc2)cc1,10.4,0.7,7.2,33.5,0.896,0.928,/
O=C(CN1C(=O)/C(=C/c2ccco2)SC1=S)NC1CCS(=O)(=O)C1 (stereo not drawn),57.7*,/,-15.5,/,0.423,1.16,79.4*
S=C(NCc1ccccc1)Nc1ccc(Cl)cc1,-72.4,0.9,8.9,11.9,1.72,0.911,/
N#C/C(=C/c1ccco1)C(N)=S,47.0*,/,-15.4,/,0.53,1.15,56.5*
COc1ccc(CNC(=O)Nc2cccc(C(F)(F)F)c2)cc1OC,-115.8,1,-18.1,-2.8,2.16*,1.18,-120.9
Cc1ccc([N+](=O)[O-])cc1NC(=O)CCCOc1ccccc1,3.3,0.9,4.4,6.3,0.967,0.956,/
Cc1ccccc1CC(=O)N1CCCc2ccccc21,3.8,/,20.9,/,0.962,0.791,/
CC(C)Cn1c(N)c(C(=O)COC(=O)c2ccncc2)c(=O)n(C)c1=O,-11.9,1.1,-26.7,-7.8,1.12,1.27,/
Nc1nnc(Cc2ccccc2)s1,-2.2,0.9,-14.0,13.8,1.02,1.14,/
Nc1c(C(=O)Nc2ccccc2F)sc2nc(-c3ccco3)ccc12,47.5*,0.9,8.2,14.7,0.525,0.918,61.0*
CC(c1ccccc1)N1CCn2c(nc3cc(NC(=O)c4cccs4)ccc32)C1 (stereo not drawn),1.6,1.1,9.1,-14.2,0.984,0.909,/
N#Cc1c(SCC(=O)Nc2nccs2)sc2c(O)cc(=O)[nH]c12,47.5*,/,5.3,/,0.525,0.947,63.3*
Oc1ccc(-c2cn3c(n2)SCC3)cc1O,60.9*,0.7,6.4,27.1,0.391,0.936,91.8*
Cc1noc(C)c1C(=O)OCC(=O)NCc1ccc(Cl)cc1,-3.3,/,5.9,/,1.03,0.941,/
CN(CC(=O)Nc1c(Cl)cccc1Cl)C(=O)Cc1cccs1,13.4,/,-0.6,/,0.866,1.01,/
O=C1COc2ccc(S(=O)(=O)N3CCC(C(=O)NCc4ccc(F)cc4)CC3)cc2N1,-1.8,/,-5.6,/,1.02,1.06,/
CC(C)(C)N(Cc1ccccc1)C(=O)CN1C(=O)c2ccccc2S1(=O)=O,-11.8,/,-16.1,/,1.12,1.16,/
CCN(CC(=O)NCc1ccc(F)cc1)C(=O)CN1CCN(c2ccc(OC)cc2)CC1,3.6,/,-14.4,/,0.964,1.14,/
COc1cccc(C(C)NC(=O)Nc2cccc(C(F)(F)F)c2)c1 (stereo not drawn),-425.7,0.8,-50.1,15.0,5.26*,1.5,-284.5
O=C(Nc1cc(Cl)cc(Cl)c1)Nc1cnccn1,-147.3,/,-26.1,/,2.47*,1.26,-96.5
COc1ccc(OC)c(NC(=O)CCNS(=O)(=O)c2ccc3[nH]c(=O)oc3c2)c1,47.2*,/,23.3,/,0.528,0.767,61.6*
O=C(Nc1ccc2c(c1)N(Cc1ccccc1)C(=O)c1ccccc1S2)NC1CC1,-174.4,1.5,6.6,-48.7,2.74*,0.934,-144.9
O=C(Nc1ccc(Cl)cc1Cl)NC1CCN(S(=O)(=O)c2ccc(F)cc2)CC1,-442.6,/,-68.2,/,5.43*,1.68,-116.3
COc1cc(C=C2C(=O)c3ccccc3C2=O)ccc1O,27.0,/,31.6,/,0.73,0.684,/
CCc1ccc(NC(=O)C(=O)N/N=C(\C)CC(=O)NCc2ccc(Cl)cc2)cc1,11.5,1,-1.6,3.3,0.885,1.02,/
OC[C@@H]1[C@@H](c2ccccc2)C(c2ccccc2)=NN1c1ccccc1,-126.9,/,/,/,2.27*,/,-115.2
Cc1cccc(C2=NN(c3ccccc3)[C@H](CO)[C@H]2c2ccccc2)c1,-120.4,/,/,/,2.2*,/,-107.2
CCc1cccc(CC)c1NC(=O)CN1C2CCCC1CC(NC(=O)Nc1cccc(OC)c1)C2 (stereo not drawn),-174.8,1.4,-91.4,-38.8,2.75*,1.91,-136.2
COc1ccc(N2C(=O)[C@H]3CCC=C[C@H]3[C@@H]2c2ccccc2Br)cc1,-17.8,/,/,/,1.28,/,/
